Assay results: ChEMBL document CHEMBL1212914, “A novel water-soluble gossypol derivative increases chemotherapeutic sensitivity and promotes growth inhibition in colon cancer” (J Med Chem, 2010)

Key:
A549 = experiment: Cytotoxicity against human A549 cells after 72 hrs by MTT assay; type: functional, cell-based; settings: A549, 72 h
Procedure, shortened: (§1)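 Compounds dissolved in DMSO; cells seeded at 5 × 10^3 per well and treated after adherence with a range of concentrations for 72 h, with DMSO as negative control. MTT was added for 4 h at 37 °C in the dark, formazan dissolved in DMSO, and absorbance read. IC50 (μM) was calculated as the mean of three independent experiments.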

MDA-MB-435 = experiment: Cytotoxicity against human MDA-MB-435 cells after 72 hrs by MTT assay; type: functional, cell-based; settings: Homo sapiens, MDA-MB-435, 72 h; procedure, shortened: as §1
MCF7 = experiment: Cytotoxicity against human MCF7 cells after 72 hrs by MTT assay; type: functional, cell-based; settings: Homo sapiens, MCF7, 72 h; procedure, shortened: as §1
HCT-116 = experiment: Cytotoxicity against human HCT116 cells after 72 hrs by MTT assay; type: functional, cell-based; settings: Homo sapiens, HCT-116, 72 h; procedure, shortened: as §1
B16-F10 = experiment: Cytotoxicity against mouse B16F10 cells after 72 hrs by MTT assay; type: functional, cell-based; settings: Mus musculus, B16-F10, 72 h; procedure, shortened: as §1
PC-3 = experiment: Cytotoxicity against human PC3 cells after 72 hrs by MTT assay; type: functional, cell-based; settings: Homo sapiens, PC-3, 72 h; procedure, shortened: as §1
4T1 = experiment: Cytotoxicity against mouse 4T1 cells after 72 hrs by MTT assay; type: functional, cell-based; settings: Mus musculus, 4T1, 72 h; procedure, shortened: as §1
CT26 = experiment: Cytotoxicity against mouse CT26 cells after 72 hrs by MTT assay; type: functional, cell-based; settings: Mus musculus, CT26, 72 h; procedure, shortened: as §1
MCF-7 (Homo sapiens) = experiment: Cytotoxicity against human MCF-7 cells after 72 hrs by MTT assay; settings: MCF-7, 72 h

SMILES	IC50 (A549) [µM]	IC50 (MDA-MB-435) [µM]	IC50 (MCF7) [µM]	IC50 (HCT-116) [µM]	IC50 (B16-F10) [µM]	IC50 (PC-3) [µM]	IC50 (4T1) [µM]	IC50 (CT26) [µM]	IC50 (MCF-7 (Homo sapiens)) [µM]
CO[C@@H](c1ccc([N+](=O)[O-])cc1)[C@H](CO)/N=C/c1c(O)c(O)c(C(C)C)c2cc(C)c(-c3c(C)cc4c(C(C)C)c(O)c(O)c(/C=N/[C@@H](CO)[C@@H](OC)c5ccc([N+](=O)[O-])cc5)c4c3O)c(O)c12	> 40	> 40	> 40	17.7	> 40	> 40	> 40	> 40	> 40
COC(=O)C(/N=C/c1c(O)c(O)c(C(C)C)c2cc(C)c(-c3c(C)cc4c(C(C)C)c(O)c(O)c(/C=N/C(C(=O)OC)c5c[nH]c6ccccc56)c4c3O)c(O)c12)c1c[nH]c2ccccc12 (stereo unspecified)	> 40	> 40	> 40	> 40	> 40	> 40	> 40	> 40	> 40
Cc1cc2c(C(C)C)c(O)c(O)c(/C=N/[C@@H](Cc3ccccc3)C(=O)O)c2c(O)c1-c1c(C)cc2c(C(C)C)c(O)c(O)c(/C=N/[C@@H](Cc3ccccc3)C(=O)O)c2c1O	5.38	> 40	> 40	> 40	22.4	28.4	> 40	7.36	> 40
Cc1cc2c(C(C)C)c(O)c(O)c(/C=N/C3C(=O)N4[C@@H]3SC(C)(C)[C@@H]4C(=O)O)c2c(O)c1-c1c(C)cc2c(C(C)C)c(O)c(O)c(/C=N/C3C(=O)N4[C@@H]3SC(C)(C)[C@@H]4C(=O)O)c2c1O (single isomer, unassigned)	> 40	> 40	> 40	> 40	> 40	> 40	> 40	> 40	> 40
